# Data: ChEMBL document CHEMBL1146717, “Investigation of novel fumagillin analogues as angiogenesis inhibitors” (Bioorg Med Chem Lett, 2004)
# pEC50, pIC50: −log10 of the molar value.
# Assays:
# HUVEC [1] = assay: Tested for inhibition of the human umbilical vein endothelial cell (HUVEC) proliferation
# HUVEC [2] = assay: Percent stability after 20 hr in HUVEC culture medium; expressed as % remaining; format: functional, Homo sapiens
# HUVEC [3] = assay: Percent remained in HUVEC lysate after 2 hr in presence of epoxide hydrolase (EH) (Control = 100) (Compound used as substrate); Expressed as % remaining; format: functional, Homo sapiens
# How it was run: (§1)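 Each compound at 2 mM incubated at 37 °C with epoxide hydrolase (1 mg/mL protein, final), alongside a no-enzyme control. Substrate remaining and hydrolysate formed were quantified at 3 min, 0.5 h and 2 h as % values. Estimated measurement error is 10–15%.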
# HUVEC [4] = assay: Percent stability determined after 0 hr in HUVEC lysate; expressed as % remaining; format: functional, Homo sapiens
# How it was run: (§2)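 Compound (1 mM) was incubated in HUVEC lysate at 37 °C and sampled at 0, 4 and 20 h. Results are expressed as % of compound remaining, with an estimated measurement error of 10–15%.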
# HUVEC [5] = assay: Percent remained in HUVEC lysate after 2 hr in presence of epoxide hydrolase (EH) along with inhibitor (Control = 103) (Compound used as substrate); Expressed as % remaining; format: functional, Homo sapiens
# How it was run: (§3)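 Epoxide hydrolase (1 mg/mL protein, final) was co-incubated at 37 °C with the compound (2 mM) plus cyclohexene oxide (50 mM) as EH inhibitor. Substrate remaining and hydrolysate were quantified at 3 min, 0.5 h and 2 h as % values, with an estimated error of 10–15%.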
# HUVEC [6] = assay: Percent remained in HUVEC lysate after 3 min in presence of epoxide hydrolase (EH) along with inhibitor (Control = 100) (Compound used as substrate); Expressed as % remaining; format: functional, Homo sapiens; how it was run: as §3
# HUVEC [7] = assay: Percent remained in HUVEC lysate after 0.5 hr in presence of epoxide hydrolase (EH) along with inhibitor (Control = 103) (Compound used as substrate); Expressed as % remaining; format: functional, Homo sapiens; how it was run: as §3
# HUVEC [8] = assay: Percent stability determined after 20 hr in HUVEC lysate; expressed as % remaining; format: functional, Homo sapiens; how it was run: as §2
# HUVEC [9] = assay: Percent remained in HUVEC lysate after 0.5 hr in presence of epoxide hydrolase (EH) (Control = 103) (Compound used as substrate); Expressed as % remaining; format: functional, Homo sapiens; how it was run: as §1
# HUVEC [10] = assay: Percent remained in HUVEC lysate after 0.5 hr in presence of epoxide hydrolase (EH) along with inhibitor (Compound used as hydrolysate); Expressed as % remaining; format: functional, Homo sapiens; how it was run: as §3
# HUVEC [11] = assay: Percent remained in HUVEC lysate after 2 hr in presence of epoxide hydrolase (EH) (Compound used as hydrolysate); Expressed as % remaining; format: functional, Homo sapiens; how it was run: as §1
# HUVEC [12] = assay: Percent stability after 4 hr in HUVEC culture medium; expressed as % remaining; format: functional, Homo sapiens
# HUVEC [13] = assay: Percent remained in HUVEC lysate after 3 min in presence of epoxide hydrolase (EH) (Control = 100) (Compound used as substrate); Expressed as % remaining; format: functional, Homo sapiens; how it was run: as §1
# HUVEC [14] = assay: Percent remained in HUVEC lysate after 3 min in presence of epoxide hydrolase (EH) (Compound used as hydrolysate); Expressed as % remaining; format: functional, Homo sapiens; how it was run: as §1
# HUVEC [15] = assay: Percent stability after 0 hr in HUVEC culture medium; expressed as % remaining; format: functional, Homo sapiens
# HUVEC [16] = assay: Percent remained in HUVEC lysate after 0.5 hr in presence of epoxide hydrolase (EH) (Compound used as hydrolysate); Expressed as % remaining; format: functional, Homo sapiens; how it was run: as §1
# HUVEC [17] = assay: Percent stability after 4 hr in HUVEC lysate; Expressed as % remaining; format: functional, Homo sapiens; how it was run: as §2
# HUVEC [18] = assay: Percent remained in HUVEC lysate after 2 hr in presence of epoxide hydrolase (EH) along with inhibitor (Compound used as hydrolysate); Expressed as % remaining; format: functional, Homo sapiens; how it was run: as §3
# HUVEC [19] = assay: Percent remained in HUVEC lysate after 2 hr in presence of epoxide hydrolase (EH) along with inhibitor (Control = 106) used as substrate; Expressed as % remaining; format: functional, Homo sapiens; how it was run: as §3
# HUVEC [20] = assay: Percent remained in HUVEC lysate after 2 hr in presence of epoxide hydrolase (EH) along with inhibitor (Control = 90) (Compound used as substrate); Expressed as % remaining; format: functional, Homo sapiens; how it was run: as §3
# HUVEC [21] = assay: Percent remained in HUVEC lysate after 0.5 hr in presence of epoxide hydrolase (EH) along with inhibitor (Control = 92) (Compound used as substrate); Expressed as % remaining; format: functional, Homo sapiens; how it was run: as §3
# HUVEC [22] = assay: Percent remained in HUVEC lysate after 3 min in presence of epoxide hydrolase (EH) used as hydrolysate; Expressed as % remaining; format: functional, Homo sapiens; how it was run: as §1
# HUVEC [23] = assay: Percent stability determined after 0 hr in HUVEC lysate; Expressed as % remaining; format: functional, Homo sapiens; how it was run: as §2
# HUVEC [24] = assay: Percent stability determined after 20 hr in HUVEC culture medium; Expressed as % remaining; format: functional, Homo sapiens
# HUVEC [25] = assay: Percent stability determined after 4 hr in HUVEC lysate; Expressed as % remaining; format: functional, Homo sapiens; how it was run: as §2
# HUVEC [26] = assay: Percent stability determined after 20 hr in HUVEC lysate; Expressed as % remaining; format: functional, Homo sapiens; how it was run: as §2
# HUVEC [27] = assay: Percent stability determined after 0 hr in HUVEC culture medium; Expressed as % remaining; format: functional, Homo sapiens
# HUVEC [28] = assay: Percent stability determined after 4 hr in HUVEC culture medium; Expressed as % remaining; format: functional, Homo sapiens
# [29] = target: Methionine aminopeptidase 2 (Homo sapiens, UniProt P50579); assay: Inhibitory activity against Methionine aminopeptidase 2
# Chain of Methionine aminopeptidase 2 (P50579 whole entry): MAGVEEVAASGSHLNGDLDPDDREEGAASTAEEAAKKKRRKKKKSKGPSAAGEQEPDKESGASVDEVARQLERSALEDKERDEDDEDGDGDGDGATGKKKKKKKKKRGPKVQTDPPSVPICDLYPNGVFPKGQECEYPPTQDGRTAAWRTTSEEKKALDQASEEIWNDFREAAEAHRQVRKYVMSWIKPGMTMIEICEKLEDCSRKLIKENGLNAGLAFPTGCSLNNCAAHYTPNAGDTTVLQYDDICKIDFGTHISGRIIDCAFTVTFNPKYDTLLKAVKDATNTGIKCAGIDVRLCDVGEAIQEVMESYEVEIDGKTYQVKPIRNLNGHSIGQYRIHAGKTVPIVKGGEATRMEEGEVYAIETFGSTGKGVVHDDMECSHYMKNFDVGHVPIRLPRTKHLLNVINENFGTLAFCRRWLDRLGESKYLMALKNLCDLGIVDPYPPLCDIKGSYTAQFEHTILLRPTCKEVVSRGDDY
smiles,measurement,setting,value
CO[C@@H]1[C@H](OC(C)=O)CC[C@]2(CO2)[C@H]1[C@@]1(C)O[C@@H]1CC=C(C)C,pEC50,HUVEC [1],8.52
CO[C@@H]1[C@H](OC(N)=O)CC[C@]2(CO2)[C@H]1/C(C)=N/OCc1ccccc1,Activity,HUVEC [2],69%
same,pEC50,HUVEC [1],7.06
same,Activity,HUVEC [3],1%
same,Activity,HUVEC [4],100%
same,Activity,HUVEC [5],60%
same,Activity,HUVEC [6],106%
same,Activity,HUVEC [7],95%
same,Activity,HUVEC [8],3%
same,Activity,HUVEC [9],2%
same,Activity,HUVEC [10],15%
same,Activity,HUVEC [11],100%
same,Activity,HUVEC [12],90%
same,Activity,HUVEC [13],10%
same,Activity,HUVEC [14],93%
same,Activity,HUVEC [15],100%
same,Activity,HUVEC [16],95%
same,Activity,HUVEC [17],20%
same,Activity,HUVEC [18],60%
CO[C@@H]1[C@H](OC(C)=O)CC[C@]2(CO2)[C@H]1/C(C)=N/OCc1ccccc1,pEC50,HUVEC [1],6.35
CO[C@@H]1[C@H](OC(N)=O)CC[C@]2(CO2)[C@H]1[C@@]1(C)O[C@@H]1CC=C(C)C,pEC50,HUVEC [1],9.19
same,Activity,HUVEC [6],98%
same,Activity,HUVEC [19],107%
same,Activity,HUVEC [7],109%
same,Activity,HUVEC [11],100%
same,Activity,HUVEC [13],84%
same,Activity,HUVEC [14],22%
same,Activity,HUVEC [16],103%
CO[C@@H]1[C@H](OC(N)=O)CC[C@]2(CO2)[C@H]1/C(C)=C/CC=C(C)C,Activity,HUVEC [2],68%
same,Activity,HUVEC [20],5%
same,pEC50,HUVEC [1],6.31
same,Activity,HUVEC [4],100%
same,Activity,HUVEC [6],108%
same,Activity,HUVEC [8],1%
same,Activity,HUVEC [10],21%
same,Activity,HUVEC [21],75%
same,Activity,HUVEC [11],100%
same,Activity,HUVEC [12],76%
same,Activity,HUVEC [13],18%
same,Activity,HUVEC [15],100%
same,Activity,HUVEC [16],79%
same,Activity,HUVEC [17],36%
same,Activity,HUVEC [22],77%
same,Activity,HUVEC [18],87%
CCN1CCN(C(=O)O[C@@H]2CC[C@]3(CO3)[C@@H]([C@@]3(C)O[C@@H]3CC=C(C)C)[C@@H]2OC)CC1,Activity,HUVEC [23],100%
same,Activity,HUVEC [24],75%
same,Activity,HUVEC [25],91%
same,Activity,HUVEC [26],76%
same,Activity,HUVEC [27],100%
same,Activity,HUVEC [28],95%
CO[C@@H]1[C@H](OC(=O)/C=C/C=C/C=C/C=C/C(=O)O)CC[C@]2(CO2)[C@H]1[C@@]1(C)O[C@@H]1CC=C(C)C [FUMAGILLIN],pEC50,HUVEC [1],9.09
same,pIC50,[29],9.20
